The test can be described thus: Ability to reverse action of CpG-ODN on WEHI 231 murine B-cell lymphoma cells. The class given is functional, cell-based, Mus musculus. A digest of the protocol:
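WEHI 231 murine B-lymphoma cells at 2 × 10⁵ per mL; anti-surface IgM (10 μg/mL) kills them, and CpG-ODN 1760 (6 µg/mL) reverses this. Compounds were added in triplicate at 3-fold dilutions, with or without anti-IgM. Cells were incubated 16 h at 37 °C, then pulsed with 0.5 μCi ³H-thymidine for 4 h. The concentration halving the CpG-ODN effect was read graphically from log dose-response plots. Quinacrine served as internal control.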

For the compound `Cc1cccc(-c2cc(NCCC3CCCN3C)c3ccccc3n2)c1` (stereo unspecified), the “Log 1/EC50” value is recorded as 7.85.
For the compound `CN(C)CCNc1cc(-c2ccc(CN3CCN(C)CC3)cc2)nc2ccccc12`, the “Log 1/EC50” value turned out to be 8.15.
With `CN1CCN(Cc2cccc(-c3cc(NCCCn4ccnc4)c4ccccc4n3)c2)CC1`, the “Log 1/EC50” value is given as 6.92.
The same measure for `Cc1ccc(-c2cc(NCCCCCO)c3ccccc3n2)cc1`: 5.74; for `CN(C)CCCNc1cc(-c2ccc(N3CCN(C)CC3)cc2)nc2ccccc12`: 9; for `CCN1CCCC1CNc1cc(-c2ccc(F)cc2)nc2ccccc12` (stereo unspecified): 7.77.
Take `Cc1cccc(-c2cc(NCCCN3CCOCC3)c3ccccc3n2)c1`: the “Log 1/EC50” value worked out at 7.3.
In the case of `Cc1cccc(-c2cc(NCCN(C)C)c3ccccc3n2)c1` it was 7.74.
For `CCN1CCCC1CNc1cc(-c2ccc(C)cc2)nc2ccccc12` (stereo unspecified), the “Log 1/EC50” value was 7.66.
For the compound `CN1CCN(CCNc2cc(-c3ccc(F)cc3)nc3ccccc23)CC1`, the “Log 1/EC50” value amounted to 7.73.
The same measure for `Fc1ccc(-c2cc(NCCCN3CCOCC3)c3ccccc3n2)cc1`: 7.17.
Regarding `Fc1ccc(-c2cc(NCCCCN3CCCC3)c3ccccc3n2)cc1`, the “Log 1/EC50” value amounted to 7.68.
The same measure for `Fc1ccc(-c2cc(NCCN3CCCC3)c3ccccc3n2)cc1`: 7.62.
Take `CN1CCN(c2ccc(-c3cc(NCCCN4CCOCC4)c4ccccc4n3)cc2)CC1`: the “Log 1/EC50” value is 8.66.
In the case of `NCCCCCNc1cc(-c2ccc(F)cc2)nc2ccccc12`, the “Log 1/EC50” value came to 7.81.
`CN1CCN(CCCNc2cc(-c3ccc(CN4CCN(C)CC4)cc3)nc3ccccc23)CC1`: the “Log 1/EC50” value is reported as 8.17.
As to `Cc1ccc(-c2cc(NCCN(C)C)c3ccccc3n2)cc1`, the “Log 1/EC50” value amounted to 7.91.
For `CN1CCCC1CCNc1cc(-c2ccc(F)cc2)nc2ccccc12` (stereo unspecified), the “Log 1/EC50” value is 7.88.
On to `CN1CCN(c2ccc(-c3cc(NCCC4CCCN4C)c4ccccc4n3)cc2)CC1` (stereo unspecified), for which the “Log 1/EC50” value stood at 8.7.
Turning to `Cc1cccc(-c2cc(NCCCN3CCN(C)CC3)c3ccccc3n2)c1`, the “Log 1/EC50” value came to 7.56.
For the compound `CN(C)CCNc1cc(-c2ccc(N3CCCCC3)cc2)nc2ccccc12`, the “Log 1/EC50” value amounted to 8.27.
The same measure for `CN(C)CCCNc1cc(-c2ccc(N3CCCCC3)cc2)nc2ccccc12`: 7.8; for `Cc1cccc(-c2cc(OCCN(C)C)c3ccccc3n2)c1`: 5.51; for `Cc1ccc(-c2cc(Nc3ccc(O)c(CN4CCN(C)CC4)c3)c3ccccc3n2)cc1`: 7.88.
Turning to `CN1CCN(CCNc2cc(-c3ccc(N4CCN(C)CC4)cc3)nc3ccccc23)CC1`, the “Log 1/EC50” value came to 8.82.
With `Cc1ccc(-c2cc(OCCN(C)C)c3ccccc3n2)cc1`, the “Log 1/EC50” value was determined as 5.88.
The same measure for `CN(C)CCCCNc1cc(-c2ccc(N3CCCCC3)cc2)nc2ccccc12`: 7.33; for `Cc1cccc(-c2cc(NCCCn3ccnc3)c3ccccc3n2)c1`: 6.71.
In the case of `Cc1ccc(-c2cc(NCCCN(C)C)c3ccccc3n2)cc1` it was 7.94; in that of `Cc1cccc(-c2cc(NCCCN(C)C)c3ccccc3n2)c1`, 7.88.
For the compound `CN1CCN(Cc2cccc(-c3cc(NCCC4CCCN4C)c4ccccc4n3)c2)CC1` (stereo unspecified), the “Log 1/EC50” value is on record as 8.11.
Regarding `CCN(CC)CCNc1cc(-c2cccc(C)c2)nc2ccccc12`, the “Log 1/EC50” value stood at 7.65.
As to `CN1CCN(Cc2cc(Nc3cc(-c4ccc(N5CCN(C)CC5)cc4)nc4ccccc34)cc(CN3CCN(C)CC3)c2O)CC1`, the “Log 1/EC50” value worked out at 8.85.
In the case of `CN(C)CCCCNc1cc(-c2ccc(N3CCN(C)CC3)cc2)nc2ccccc12` it was 8.91; in that of `Cc1ccc(-c2cc(Nc3cc(CN4CCN(C)CC4)c(O)c(CN4CCN(C)CC4)c3)c3ccccc3n2)cc1`, 8.84.
`CN1CCN(c2ccc(-c3cc(NCCCCN4CCCC4)c4ccccc4n3)cc2)CC1`: the “Log 1/EC50” value was determined as 8.26.
Turning to `CN1CCN(c2ccc(-c3cc(NCCN4CCCC4)c4ccccc4n3)cc2)CC1`, the “Log 1/EC50” value came to 8.62.
On to `CN(C)CCCNc1cc(-c2ccc(F)cc2)nc2ccccc12`, for which the “Log 1/EC50” value was 7.86.
In the case of `OCCCCCNc1cc(-c2ccc(F)cc2)nc2ccccc12`, the “Log 1/EC50” value stood at 5.16.
For `Cc1ccc(-c2cc(NCCCn3ccnc3)c3ccccc3n2)cc1`, the “Log 1/EC50” value is 6.98.
Regarding `CN(C)CCCNc1cc(-c2ccc(CN3CCN(C)CC3)cc2)nc2ccccc12`, the “Log 1/EC50” value came out at 8.04.
As to `CCN(CC)CCNc1cc(-c2ccc(C)cc2)nc2ccccc12`, the “Log 1/EC50” value was determined as 7.73.
In the case of `Cc1ccc(-c2cc(NCCCN3CCOCC3)c3ccccc3n2)cc1` it was 7.57; in that of `CN(C)CCNc1cc(-c2ccc(N3CCN(C)CC3)cc2)nc2ccccc12`, 9.12.
`CN1CCN(Cc2ccc(-c3cc(NCCN4CCCC4)c4ccccc4n3)cc2)CC1`: the “Log 1/EC50” value is listed as 8.49.
With `CN(C)CCCCCNc1cc(-c2ccc(N3CCN(C)CC3)cc2)nc2ccccc12`, the “Log 1/EC50” value came out at 8.84.
In the case of `CN1CCN(Cc2cc(Nc3cc(-c4ccc(F)cc4)nc4ccccc34)cc(CN3CCN(C)CC3)c2O)CC1` it was 8.76; in that of `CCN1CCCC1CNc1cc(-c2cccc(C)c2)nc2ccccc12` (stereo unspecified), 7.66.
For the compound `Cc1ccc(-c2cc(NCCCN3CCN(C)CC3)c3ccccc3n2)cc1`, the “Log 1/EC50” value is given as 7.86.
Regarding `CN1CCN(Cc2cc(Nc3cc(-c4ccc(F)cc4)nc4ccccc34)ccc2O)CC1`, the “Log 1/EC50” value is 7.67.
For `CN(C)CCCCNc1cc(-c2ccc(F)cc2)nc2ccccc12`, the “Log 1/EC50” value turned out to be 7.76.

The values are drawn from ChEMBL document CHEMBL1136744, “Synthesis and activity of substituted 2-phenylquinolin-4-amines, antagonists of immunostimulatory CpG-oligodeoxynucleotides” (J Med Chem, 2003).
